The species named for one assay is Mus musculus. As to the kind of experiment: In Vitro inhibition of Heme Oxygenase in Plasmodium yoelii (host) at concentration 100 uM. It is filed as functional. An outline of the steps: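 In vitro heme oxygenase, cell-free: post-mitochondrial fractions of P. yoelii parasites and of infected host liver. Test compounds at 10-100 µM were preincubated 10 min in the assay system before the enzyme reaction started. Activity was followed as bilirubin formation and expressed as % inhibition.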

Assay [1] concerns Plasmodium berghei. The assay can be described thus: Evaluated for the Heme oxygenase (Values are mean +/- SD of 4 separate observations. Specific activity in nmol/h/mg protein) in chloroquine-sensitive Plasmodium berghei. It is filed as functional. Put shortly: (§1)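 Mastomys carrying CQ-resistant P. berghei were dosed orally at 15 mg/kg for 10 days. Untreated CQ-resistant and CQ-sensitive parasites served as reference samples. Parasites were isolated by density-gradient centrifugation and saponin lysis. Heme oxygenase was followed as bilirubin formation in the post-mitochondrial fraction and expressed as nmol/h/mg protein.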

The subject of assay [2] is Plasmodium berghei. The assay can be described thus: Evaluated for the Heme oxygenase (Values are mean +/- SD of 4 separate observations. Specific activity in nmol/h/mg protein) in chloroquine-resistant Plasmodium berghei which is treated with 15 mg/kg body weight of compound for 10 days; NA denotes no activity. It is filed as functional, organism-based. On the set-up: dose 15 mg/kg. Put shortly:
as §1

For assay [3], the system named is Plasmodium yoelii. As to the kind of experiment: Evaluated for the Heme oxygenase in chloroquine-resistant Plasmodium yoelii. It is filed as functional.
For assay [4], the system named is Plasmodium yoelii nigeriensis. The assay can be described thus: In Vitro inhibition of Heme Oxygenase in Cell-free parasite Plasmodium yoelii at concentration 100 uM. The assay is classed as functional. An outline of the steps: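 Heme oxygenase activity was measured as bilirubin formation in a post-mitochondrial fraction. The parasite enzyme came from cell-free P. yoelii, isolated from infected blood by density gradient centrifugation and saponin lysis. The host enzyme came from infected liver. Compounds were tested at 10–100 µM and preincubated for 10 min before the reaction was started.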

Assay [5] concerns Plasmodium berghei. The assay can be described thus: In vivo antimalarial activity as parasitemia at day 10 in chloroquine-resistant Plasmodium berghei infected Mastomys coucha; range 20-22%. It is filed as functional.
Assay [6] deals with Plasmodium yoelii. The assay can be described thus: In vivo parasitaemia at day 17 in chloroquine-resistant Plasmodium yoelii nigeriensis infected Swiss Albino mice (Mus musculus); Not active. The assay is classed as functional, organism-based.
For assay [7], the system named is Plasmodium yoelii. The assay can be described thus: In vivo antimalarial activity as parasitemia at day 6 in chloroquine-resistant Plasmodium yoelii nigerienses infected Swiss Albino mice (Mus musculus); range 70-80%. It is filed as functional.
Assay [8] deals with Plasmodium yoelii. The assay can be described thus: In vivo antimalarial activity as MST of 1 week in chloroquine-resistant Plasmodium yoelii nigeriensis infected Swiss Albino mice (Mus musculus) at 15 mg/kg. The assay is classed as functional.
Assay [9] relates to Plasmodium berghei. The assay can be described thus: In vivo resistance reversal at day 10 in chloroquine-resistant Plasmodium berghei infected Mastomys coucha at 10 mg/kg; range 20-22. The assay is classed as functional.
In assay [10] the test system is Plasmodium berghei. The assay can be described thus: In vivo resistance reversal at day 10 in chloroquine-resistant Plasmodium berghei infected Mastomys coucha at 10 mg/kg; range 20-22%. The assay is classed as functional.
The subject of assay [11] is Plasmodium berghei. As to the kind of experiment: In vivo antimalarial activity as parasitemia at day 17 in-chloroquine-resistant Plasmodium berghei infected Mastomys coucha treated to day 10; No inhibition. The assay is classed as functional, organism-based.
Assay [12] relates to Plasmodium berghei. The assay can be described thus: In vivo antimalarial activity as parasitaemia at day 17 in chloroquine-resistant Plasmodium berghei infected Mastomys coucha treated to day 10; range 25-30%. It is filed as functional.
Assay [13] relates to Plasmodium berghei. The assay can be described thus: In vivo pretreatment parasitemia in chloroquine-resistant Plasmodium berghei infected Mastomys coucha; range 4-5%. It is filed as functional.
Assay [14] has as its system Plasmodium berghei. As to the kind of experiment: Heme content in chloroquine-resistant Plasmodium berghei at 15 mg/kg for 10 days. It is filed as functional.
In assay [15] the test system is Plasmodium yoelii. The assay can be described thus: Evaluated for the Heme oxygenase in chloroquine-sensitive Plasmodium yoelii. It is filed as functional.
In assay [16] the test system is Plasmodium yoelii nigeriensis. The assay can be described thus: Hemozoin formation in chloroquine-resistant Plasmodium yoelii.
The subject of assay [17] is Plasmodium berghei. As to the kind of experiment: Hemozoin formation in chloroquine-resistant Plasmodium berghei at 15 mg/kg for 10 days.

Calls of active or inactive are those of the source. The rule behind the calls is not given here. A value given as a limit tells only on which side of the number the result lay.

In general, inhibition refers to how much of the control response was suppressed. Read a high inhibition as a strong effect.

Consider `CCN(CC)CCCN1CC/C(=C\c2ccc(OC)cc2)C1`, for which the inhibition is 31% in the assay filed under Mus musculus and 87% in [4]. Moreover, the Mean in the assay on Plasmodium berghei [1] was 7.32 nM/h/mg; with Plasmodium yoelii [3] it was 102 nM/h/mg; in the assay on Plasmodium berghei [14], 321 pmol/mg; in the assay on Plasmodium yoelii [15], 10.2 nM/h/mg; in [16], 43.3 pmol/mg; in the assay on Plasmodium berghei [17], 71.1 pmol/mg. In addition, the NA entry in the assay with Plasmodium berghei [2] is “inactive”. Also, the Parasites is 22% with Plasmodium berghei [5], 80% with Plasmodium yoelii [7], over 30% with Plasmodium berghei [12] and 5% in the assay on Plasmodium berghei [13]. The NI entry with Plasmodium yoelii [6] and in the assay with Plasmodium berghei [11] was “No inhibition” each time. The values for the Mean survival time in the assay with Plasmodium yoelii [8], in the assay with Plasmodium berghei [9] and with Plasmodium berghei [10] were 1, 22 days and 22 days, respectively.

For the origin of these results see ChEMBL document CHEMBL1133641, “A new class of potential chloroquine-resistance reversal agents for Plasmodia: syntheses and biological evaluation of 1-(3'-diethylaminopropyl)-3-(substituted phenylmethylene)pyrrolidines” (2000).
